# Source: ChEMBL document CHEMBL2321691 (J Med Chem, 2013)
# Activity calls are given as the source filed them. No cut-off for these calls is given here.
# Columns and labels:
# [1] = tested on: HeLa; test: Induction of apoptosis in human HeLa cells assessed as PARP cleavage at 50 nM by Western blotting analysis; type: functional, cell-based
# Outline: (§1)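 HeLa cells given 50 nM compound for several times; untreated controls run in parallel. About 5 x 10^6 cells lysed and run on reducing SDS gels (12% for caspase-3, 8% for PARP), then blotted to nitrocellulose. Probed overnight with anti-active caspase-3 (p19/p17) or C2.10 anti-PARP (116 kDa and p85), each 1:1000. β-actin loading control; ECL detection. Three experiments.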
# [2] = tested on: HL-60; test: Cytotoxicity against human HL60 cells assessed as growth inhibition after 72 hrs by XTT assay; type: functional, cell-based; conditions: HL-60, 72 h
# Outline: (§2)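 Cells seeded at 1.5 x 10^3 per well (A549, HeLa, HT-29) or 3 x 10^3 (HL-60) in medium with 10% heat-inactivated FBS. Compound tested from 10-5 to 10-13 M for 72 h at 37 °C, then XTT readout. […] Triplicate wells, three experiments; mean ± S.D.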
# [3] = tested on: HeLa; test: Cytotoxicity against human HeLa cells assessed as growth inhibition after 72 hrs by XTT assay
# [4] = tested on: HeLa; test: Inhibition of microtubule system in human HeLa cells at 10 nM after 18 hrs by confocal microscopic analysis; type: cell-based
# Outline: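 HeLa cells grown on poly-L-lysine coverslips and treated 18 h at 10^-8 M. Washed in HPEM (pH 6.6), fixed 15 min in 4% paraformaldehyde, permeabilized with 0.5% Triton X-100. Stained with anti-α-tubulin (1:150, 1 h), then CY3 anti-mouse IgG (1:100, 1 h, 4 °C). Imaged by confocal microscopy; representative of at least three experiments.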
# [5] = tested on: HT-29; test: Cytotoxicity against human HT-29 cells assessed as growth inhibition after 72 hrs by XTT assay; type: functional, cell-based; conditions: HT-29, 72 h; outline: as §2
# [6] = Inhibition of bovine brain tubulin polymerization after 30 mins by spectrophotometry; parameters: species or system Bos taurus
# Outline: (§3)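 Bovine brain tubulin at 1.5 mg/mL, pH 6.7, in 0.1 M MES, 1 mM EGTA, 1 mM MgCl2, 1 mM β-ME, 1.5 mM GTP with ligand. Incubated 20 °C for 30 min, then on ice 10 min. Assembly read as the A450 rise on a shift from 4 to 38 °C; inhibition is plateau minus baseline against ligand-free control. IC50 from monoexponential fits.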
# [7] = tested on: HeLa; test: Induction of apoptosis in human HeLa cells assessed as processing of procaspase-3 into the p19/p17 active form at 50 nM by Western blotting analysis; type: functional, cell-based; outline: as §1
# [8] = tested on: A549; test: Cytotoxicity against human A549 cells assessed as growth inhibition after 72 hrs by XTT assay; type: functional, cell-based; conditions: A549, 72 h; outline: as §2
# [9] = tested on: HeLa; test: Induction of apoptosis in human HeLa cells at 50 nM after 72 hrs by […] analysis in presence of caspase inhibitor z-VAD-fmk relative to control; type: functional
# [10] = tested on: HeLa; test: Induction of apoptosis in human HeLa cells at 50 nM after 72 hrs by […] analysis relative to control; type: functional
# [11] = tested on: HeLa; test: Induction of apoptosis in human HeLa cells assessed as accumulation at sub-G0/G1 phase at 50 nM after 72 hrs by […] analysis; type: functional, cell-based
# [12] = tested on: HeLa; test: Cell cycle arrest in human HeLa cells assessed as accumulation at G2/M phase at 10^-8 M incubated for 18 hrs by propidium iodide staining-based FACS flow cytometric analysis relative to control; type: functional
# Outline: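 HeLa cells treated 18 h at 10^-8 M, with untreated controls run in parallel. 2-4 x 10^5 cells fixed overnight in 70% ethanol at 4 °C, washed in PBS, then incubated 1 h at room temperature with 1 mg/mL RNAse A and 20 µg/mL propidium iodide. DNA content read by FACSCalibur flow cytometry; percentage of cells in G2/M. Representative of three experiments.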
# [13] = tested on: HeLa; test: Induction of apoptosis in human HeLa cells assessed as accumulation of DNA at sub-G0/G1 phase incubated for 24 hrs by propidium iodide staining-based FACS flow cytometric analysis relative to control; type: functional; conditions: in the assay text read “72 hrs” for “24 hrs”
# Outline: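 Apoptosis counted as percentage of HeLa cells in the sub-G0/G1 peak. Cells fixed in 70% ethanol, stained 1 h with RNAse A (1 mg/mL) and propidium iodide (20 µg/mL), then read by flow cytometry. Time-course used 5-100 nM for 18-72 h.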
# [14] = species on record: Bos taurus; test: Inhibition of bovine brain tubulin polymerization at 20 uM after 30 mins by spectrophotometry; outline: as §3
compound,measurement,setting,value
C=C(c1cc(OC)c(OC)c(OC)c1)c1ccc2c(c1)c(C#N)cn2C,Activity,[1],Active
same,IC50,[2],1.3 nM
same,IC50,[3],2.9 nM
same,inhibition,[4],Active
same,IC50,[5],3.9 nM
same,IC50,[6],1200 nM
same,Activity,[7],Active
same,IC50,[8],8.4 nM
same,Activity,[9],5%
same,Activity,[10],19.5%
same,Activity,[11],Active
same,Activity,[12],>83%
same,Activity,[13],20%
same,inhibition,[14],93%
